Reference: ChEMBL document CHEMBL2384939, “Synthesis of pyrazolo[1,5-a]pyrimidine linked aminobenzothiazole conjugates as potential anticancer agents” (Bioorg Med Chem Lett, 2013)
pIC50: −log10 of the molar value. Active and inactive are the calls of the source. The calls are words filed in the database; no cut-off is given here.

Experiments:
DU-145 = test: Cytotoxicity against human DU145 cells after 48 hrs by MTT assay; type: functional, cell-based; conditions: DU-145, 48 h
Summary of the method: (§1)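 MTT assay: […] were plated in DMEM with 10% FBS and incubated for 24 h at 37 °C under CO2. Compounds diluted in culture medium were added alongside a vehicle control for 48 h. MTT (10 µl of a 5 mg/ml stock) was added for a further 4 h. The supernatant was then removed, the formazan dissolved in DMSO, and absorbance read at 540 nm. IC50 was derived.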

HeLa = test: Cytotoxicity against human HeLa cells after 48 hrs by MTT assay; type: functional, cell-based; summary of the method: as §1
MCF7 = test: Cytotoxicity against human MCF7 cells after 48 hrs by MTT assay; type: functional, cell-based; conditions: MCF7, 48 h; summary of the method: as §1
ACHN = test: Cytotoxicity against human ACHN cells after 48 hrs by MTT assay; type: functional, cell-based; summary of the method: as §1
A549 [1] = test: Cytotoxicity against human A549 cells after 48 hrs by MTT assay; type: functional, cell-based; conditions: A549, 48 h; summary of the method: as §1
A549 [2] = test: Cell cycle arrest at human A549 cells assessed as accumulation at G0/G1 phase at 2 uM after 48 hrs by propidium iodide-staining-based FACS flow cytometric analysis (reference value: 81.33%); type: functional
A549 [3] = test: Induction of apoptosis in human A549 cells assessed as DNA fragmentation at 2 uM after 48 hrs by agarose gel electrophoresis; type: functional, cell-based
Summary of the method: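 A549 cells (1×10^6) seeded in six-well plates for 24 h, then exposed to 2 µM compound or roscovitine for 48 h and pelleted. Lysate treated with SDS and RNase-A (2 h, 56 °C), then proteinase K (2 h, 37 °C). DNA precipitated with ammonium acetate/cold ethanol, dissolved in TE, and laddering resolved on 2% agarose gel against a 50 bp marker.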

A549 [4] = test: Cell cycle arrest at human A549 cells assessed as accumulation at sub G1 phase at 2 uM after 48 hrs by propidium iodide-staining-based FACS flow cytometric analysis (reference value: 1.02%); type: functional
A549 [5] = test: Cell cycle arrest at human A549 cells assessed as accumulation at S phase at 2 uM after 48 hrs by propidium iodide-staining-based FACS flow cytometric analysis (reference value: 4.48%); type: functional
A549 [6] = test: Cell cycle arrest at human A549 cells assessed as accumulation at G2/M phase at 2 uM after 48 hrs by propidium iodide-staining-based FACS flow cytometric analysis (reference value: 13.17%); type: functional
A549 [7] = test: Induction of apoptosis in human A549 cells assessed as activation of caspase-3 at 2 uM after 48 hrs by ELISA relative to control; type: functional
Summary of the method: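 A549 lung cancer cells exposed to 1 and 2 µM compound for 48 h, with roscovitine as positive control. Pellets lysed for 15 min, and supernatant caspase-3 activity read by a commercial colorimetric kit relative to untreated control. Values are mean ± SD of two experiments run in triplicate.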

SMILES | pIC50 (DU-145) | pIC50 (HeLa) | pIC50 (MCF7) | pIC50 (ACHN) | pIC50 (A549 [1]) | Activity (A549 [2]) | Activity (A549 [3]) | Activity (A549 [4]) | Activity (A549 [5]) | Activity (A549 [6]) | fold change (FC) (A549 [7])
COc1ccc2nc(NC(=O)c3cc(-c4cc(OC)c(OC)c(OC)c4)n4nc(-c5ccccc5)cc4n3)sc2c1 | 5.40 | 5.06 | 5.53 | 5.28 | 5.55 | – | – | – | – | – | –
COc1cc(-c2cc(C(=O)Nc3nc4ccc(Cl)cc4s3)nc3cc(-c4ccccc4)nn23)cc(OC)c1OC | 4.41 | 4.65 | 4.52 | 4.38 | 4.74 | – | – | – | – | – | –
Cc1cc2nc(NC(=O)c3cc(-c4ccc(F)cc4)n4nc(-c5ccccc5)cc4n3)sc2cc1C | 4.89 | 4.74 | 4.77 | 4.48 | 4.90 | – | – | – | – | – | –
COc1ccc(-c2cc(C(=O)Nc3nc4cc(C)c(C)cc4s3)nc3cc(-c4ccccc4)nn23)cc1 | 4.91 | 4.85 | 4.71 | 4.65 | 4.88 | – | – | – | – | – | –
O=C(Nc1nc2ccc(F)cc2s1)c1cc(-c2ccc(F)cc2)n2nc(-c3ccccc3)cc2n1 | 4.64 | 4.53 | 4.64 | 4.45 | 4.83 | – | – | – | – | – | –
COc1ccc2nc(NC(=O)c3cc(-c4ccc(F)cc4)n4nc(-c5ccccc5)cc4n3)sc2c1 | 4.81 | 4.76 | 4.61 | 4.58 | 4.62 | – | – | – | – | – | –
COc1cc(-c2cc(C(=O)Nc3nc4cc(C)c(C)cc4s3)nc3cc(-c4ccccc4)nn23)cc(OC)c1OC | 5.43 | 5.05 | 5.64 | 5.42 | 5.63 | – | – | – | – | – | –
COc1ccc(-c2cc(C(=O)Nc3nc4ccccc4s3)nc3cc(-c4ccccc4)nn23)cc1 | 5.53 | 5.33 | 5.65 | 5.77 | 5.81 | – | – | – | – | – | –
COc1ccc(-c2cc(C(=O)Nc3nc4ccccc4s3)nc3cc(-c4ccccc4)nn23)cc1OC | 4.72 | 5.05 | 4.83 | 5.10 | 5.26 | – | – | – | – | – | –
COc1ccc(-c2cc(C(=O)Nc3nc4ccc(Cl)cc4s3)nc3cc(-c4ccccc4)nn23)cc1 | 5.23 | 5.23 | 5.31 | 5.14 | 5.51 | – | – | – | – | – | –
COc1ccc2nc(NC(=O)c3cc(-c4ccc(OC)c(OC)c4)n4nc(-c5ccccc5)cc4n3)sc2c1 | 4.85 | 4.96 | 4.73 | 4.88 | 4.80 | – | – | – | – | – | –
O=C(Nc1nc2ccc(Cl)cc2s1)c1cc(-c2ccc(F)cc2)n2nc(-c3ccccc3)cc2n1 | 4.75 | 5.01 | 4.70 | 4.86 | 5.18 | – | – | – | – | – | –
COc1ccc(-c2cc(C(=O)Nc3nc4ccc(OC)cc4s3)nc3cc(-c4ccccc4)nn23)cc1 | 5.12 | 4.61 | 4.72 | 4.42 | 4.76 | – | – | – | – | – | –
COc1ccc(-c2cc(C(=O)Nc3nc4ccc(F)cc4s3)nc3cc(-c4ccccc4)nn23)cc1 | 4.50 | 4.38 | 4.45 | 4.41 | 4.93 | – | – | – | – | – | –
COc1ccc(-c2cc(C(=O)Nc3nc4ccc(Cl)cc4s3)nc3cc(-c4ccccc4)nn23)cc1OC | 5.03 | 5.04 | 5.16 | 5.11 | 5.21 | – | – | – | – | – | –
COc1ccc(-c2cc(C(=O)Nc3nc4cc(C)c(C)cc4s3)nc3cc(-c4ccccc4)nn23)cc1OC | 5.16 | 5.17 | 5.60 | 5.06 | 5.53 | – | – | – | – | – | –
COc1cc(-c2cc(C(=O)Nc3nc4ccc(F)cc4s3)nc3cc(-c4ccccc4)nn23)cc(OC)c1OC | 4.59 | 4.60 | 4.56 | 4.49 | 4.65 | – | – | – | – | – | –
COc1ccc(-c2cc(C(=O)Nc3nc4ccc(F)cc4s3)nc3cc(-c4ccccc4)nn23)cc1OC | 4.73 | 5.08 | 4.65 | 5.09 | 5.16 | – | – | – | – | – | –
CC[C@H](CO)Nc1nc(NCc2ccccc2)c2ncn(C(C)C)c2n1 [SELICICLIB] | 5.72 | 5.74 | 5.40 | 5.54 | 5.66 | 46.75% | Active | 7.3% | 5.26% | 40.69% | 4
